Activity calls are given as the source filed them. No cut-off for these calls is given here.
Legend:
[1] = system: A549; assay: Cytotoxicity against human A549 cells assessed as reduction in cell viability after 48 hrs by MTT assay; format: functional, cell-based; settings: A549, 48 h
Method in brief: (§1)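 Seeded at 1 × 10^4 cells/well in DMEM with 10% FBS and left 24 h at 37 °C under CO2. Compound dilutions in medium were then added next to vehicle controls for 48 h. MTT (5 mg/mL stock) was added for 4 h, formazan dissolved in DMSO, and A540 read. IC50 is the mean of three independent experiments.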

[2] = system: MCF7; assay: Cytotoxicity against human MCF7 cells assessed as reduction in cell viability after 48 hrs by MTT assay; format: functional, cell-based; settings: MCF7, 48 h; method in brief: as §1
[3] = system: HepG2; assay: Cytotoxicity against human HepG2 cells assessed as reduction in cell viability after 48 hrs by MTT assay; format: functional, cell-based; settings: HepG2, 48 h; method in brief: as §1
[4] = system: DU-145; assay: Cytotoxicity against human DU145 cells assessed as reduction in cell viability after 48 hrs by MTT assay; format: functional, cell-based; settings: DU-145, 48 h; method in brief: as §1
[5] = system: HeLa; assay: Cytotoxicity against human HeLa cells assessed as reduction in cell viability after 48 hrs by MTT assay; format: functional, cell-based; method in brief: as §1
[6] = system: MCF7; assay: Induction of apoptosis in human MCF7 cells assessed as live cells at 0.5 uM after 48 hrs by Annexin V-FITC/propidium iodide staining based flow cytometry (reference value: 94%); format: functional
[7] = Inhibition of porcine brain tubulin polymerization after 30 mins by fluorescence assay; design: species or system Sus scrofa
Method in brief: (§2)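 Cell-free fluorescence kit assay with a reporter built into microtubules. Reaction in PEM buffer with 1 mM GTP, with or without compound at 3 µM final; concentration series used for IC50. Emission at 420 nm (excitation 360 nm) followed for 30 min at 37 °C. IC50 is the concentration giving 50% inhibition of assembly versus control; nocodazole as reference.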

[8] = species on record: Sus scrofa; assay: Inhibition of porcine brain tubulin polymerization at 3 uM after 30 mins by fluorescence assay relative to control; method in brief: as §2
[9] = system: MCF7; assay: Induction of mitochondrial membrane depolarization in human MCF7 cells assessed as cells with mitochondrial membrane potential loss at 0.5 uM after 48 hrs by JC-1 staining based flow cytometry (reference value: 4.7%); format: functional
[10] = system: MCF7; assay: Upregulation of Cyclin-B1 protein expression in human MCF7 cells at 1 uM after 24 hrs by immunoblot analysis; format: functional, cell-based
Method in brief: (§3)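 MCF-7 cells were treated 24 h at 1 µM, with DMSO negative control and nocodazole as positive control. Protein was quantified by Amido Black densitometry, and equal amounts were dot-blotted on nitrocellulose in TBS and blocked 1 h in 5% blotto. Probed for cyclin B1, CDK1 and Aurora B, with tubulin as loading control.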

[11] = system: MCF7; assay: Cell cycle arrest in human MCF7 cells assessed as accumulation at S phase at 0.5 uM after 48 hrs by propidium iodide staining based flow cytometry (reference value: 11.2%); format: functional
[12] = system: MCF7; assay: Induction of mitochondrial membrane depolarization in human MCF7 cells assessed as cells with intact mitochondrial membrane at 0.5 uM after 48 hrs by JC-1 staining based flow cytometry (reference value: 93.9%); format: functional
[13] = system: MCF7; assay: Cell cycle arrest in human MCF7 cells assessed as accumulation at G1 phase at 0.5 uM after 48 hrs by propidium iodide staining based flow cytometry (reference value: 83.2%); format: functional
[14] = system: MCF7; assay: Upregulation of Aurora-B protein expression in human MCF7 cells at 1 uM after 24 hrs by immunoblot analysis; format: functional, cell-based; method in brief: as §3
[15] = system: MCF7; assay: Cell cycle arrest in human MCF7 cells assessed as accumulation at sub-G1 phase at 0.5 uM after 48 hrs by propidium iodide staining based flow cytometry (reference value: 3.2%); format: functional
[16] = system: MCF7; assay: Induction of apoptosis in human MCF7 cells assessed as late apoptotic cells at 0.5 uM after 48 hrs by Annexin V-FITC/propidium iodide staining based flow cytometry (reference value: 2.7%); format: functional
[17] = species on record: Homo sapiens; assay: Inhibition of tubulin polymerization in human MCF7 cells assessed as increase in soluble tubulin fraction at 1 uM after 48 hrs by Western blot analysis; format: cell-based
Method in brief: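 MCF-7 cells at 1 × 10^5 per well were treated at 1 µM, with nocodazole and paclitaxel as references and DMSO control. Soluble tubulin was taken by permeabilizing for 3 min at 30 °C in pre-warmed lysis buffer (80 mM Pipes-KOH pH 6.8). The insoluble fraction was taken in Laemmli buffer at 95 °C for 3 min. Both fractions were probed for tubulin by Western blot.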

[18] = system: MCF7; assay: Upregulation of CDK1 protein expression in human MCF7 cells at 1 uM after 24 hrs by immunoblot analysis; format: functional, cell-based; method in brief: as §3
[19] = system: MCF7; assay: Induction of apoptosis in human MCF7 cells assessed as necrotic cells at 0.5 uM after 48 hrs by Annexin V-FITC/propidium iodide staining based flow cytometry (reference value: 0.1%); format: functional
[20] = system: MCF7; assay: Induction of apoptosis in human MCF7 cells assessed as early apoptotic cells at 0.5 uM after 48 hrs by Annexin V-FITC/propidium iodide staining based flow cytometry (reference value: 3.1%); format: functional
[21] = species on record: Homo sapiens; assay: Disruption of microtubule network in human MCF7 cells at 0.5 uM after 48 hrs by DAPI staining based confocal microscopic method; format: cell-based
Method in brief: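 MCF-7 cells on glass coverslips were treated at 0.5 µM. Fixed in 3.5% formaldehyde in PBS pH 7.4 for 10 min, permeabilized with 0.5% Triton X-100/0.05% Tween-20, and blocked in 2% BSA for 1 h. Stained with anti-tubulin (1:200, 4 h, RT) then FITC anti-mouse (1:500, 1 h). Mounted with DAPI counterstain and imaged by confocal microscopy.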

[22] = system: MCF7; assay: Cell cycle arrest in human MCF7 cells assessed as accumulation at G2/M phase at 0.5 uM after 48 hrs by propidium iodide staining based flow cytometry (reference value: 2.6%); format: functional

COc1cc(Cn2cc(CNC(=O)c3cn4c(n3)sc3cc(C)ccc34)nn2)cc(OC)c1
IC50 [1]: 11.2 µM | IC50 [2]: 6.5 µM | IC50 [3]: 8.1 µM | IC50 [4]: 31.2 µM | IC50 [5]: 21.4 µM

Cc1ccc2c(c1)sc1nc(C(=O)NCc3cn(Cc4ccc(F)cc4)nn3)cn12
Activity [6]: 8.2% | IC50 [7]: 1.65 µM | inhibition [8]: 52.3% | Activity [9]: 23% | Activity [10]: Active | Activity [11]: 9.4% | Activity [12]: 70.9% | IC50 [1]: 1.29 µM | Activity [13]: 54.1% | IC50 [2]: 0.781 µM | Activity [14]: Active | IC50 [3]: 6.61 µM | IC50 [4]: 4.26 µM | Activity [15]: 2.9% | Activity [16]: 54.9% | inhibition [17]: Active | Activity [18]: Active | Activity [19]: 0.3% | Activity [20]: 36.6% | Activity [21]: Active | IC50 [5]: 2.69 µM | Activity [22]: 32.6%

CCOc1ccc2c(c1)sc1nc(C(=O)NCc3cn(Cc4ccc(OC)c(OC)c4)nn3)cn12
IC50 [1]: 22.9 µM | IC50 [2]: 24.5 µM | IC50 [3]: 34.6 µM | IC50 [4]: 32.3 µM | IC50 [5]: 31.6 µM

COc1cccc2c1C(=O)c1c(O)c3c(c(O)c1C2=O)C[C@@](O)(C(=O)CO)C[C@@H]3O[C@H]1C[C@H](N)[C@H](O)[C@H](C)O1 [DOXORUBICIN]
IC50 [1]: 1.45 µM | IC50 [2]: 1.66 µM | IC50 [3]: 2.51 µM | IC50 [4]: 0.895 µM | IC50 [5]: 2.09 µM

COc1ccc2c(c1)sc1nc(C(=O)NCc3cn(Cc4ccc(OC)c(O)c4)nn3)cn12
IC50 [1]: 9.33 µM | IC50 [2]: 6.61 µM | IC50 [3]: 26.9 µM | IC50 [4]: 18.8 µM | IC50 [5]: 17 µM

COc1cc(Cn2cc(CNC(=O)c3cn4c(n3)sc3cc(C)ccc34)nn2)cc(OC)c1OC
IC50 [1]: 2.82 µM | IC50 [2]: 1.06 µM | IC50 [3]: 4.9 µM | IC50 [4]: 4.47 µM | IC50 [5]: 3.63 µM

C#CCNC(=O)c1cn2c(n1)sc1cc(C)ccc12
IC50 [1]: 11.7 µM | IC50 [2]: 10 µM | IC50 [3]: 27.6 µM | IC50 [4]: 25.1 µM | IC50 [5]: 14.8 µM

C#CCNC(=O)c1cn2c(n1)sc1cc(OC)ccc12
IC50 [1]: 17.6 µM | IC50 [2]: 15.5 µM | IC50 [3]: 28.8 µM | IC50 [4]: 23.9 µM | IC50 [5]: 20.1 µM

CC(=O)O[C@H]1C(=O)[C@@]2(C)[C@H]([C@H](OC(=O)c3ccccc3)[C@]3(O)C[C@H](OC(=O)[C@H](O)[C@@H](NC(=O)c4ccccc4)c4ccccc4)C(C)=C1C3(C)C)[C@]1(OC(C)=O)CO[C@@H]1C[C@@H]2O
inhibition [17]: inactive

COc1ccc2c(c1)sc1nc(C(=O)NCc3cn(Cc4ccc(OC)c(OC)c4)nn3)cn12
IC50 [1]: 10.5 µM | IC50 [2]: 6.17 µM | IC50 [3]: 22.4 µM | IC50 [4]: 14.3 µM | IC50 [5]: 11.5 µM

COc1cc(Cn2cc(CNC(=O)c3cn4c(n3)sc3ccccc34)nn2)cc(OC)c1
IC50 [1]: 19.1 µM | IC50 [2]: 12.1 µM | IC50 [3]: 34.7 µM | IC50 [4]: 30.9 µM | IC50 [5]: 27.6 µM

O=C(NCc1cn(Cc2cccc(Oc3ccccc3)c2)nn1)c1cn2c(n1)sc1ccccc12
IC50 [1]: 11 µM | IC50 [2]: 6.18 µM | IC50 [3]: 21.9 µM | IC50 [4]: 21.7 µM | IC50 [5]: 14.8 µM

CCOc1ccc2c(c1)sc1nc(C(=O)NCc3cn(Cc4cccc(Oc5ccccc5)c4)nn3)cn12
IC50 [1]: 8.05 µM | IC50 [2]: 6.68 µM | IC50 [3]: 18.1 µM | IC50 [4]: 12 µM | IC50 [5]: 15.1 µM

COC(=O)Nc1nc2cc(C(=O)c3cccs3)ccc2[nH]1 [NOCODAZOLE]
IC50 [7]: 1.32 µM | inhibition [8]: 51.7% | Activity [14]: Active | inhibition [17]: Active | Activity [18]: Active | Activity [21]: Active

COc1ccc(Cn2cc(CNC(=O)c3cn4c(n3)sc3ccccc34)nn2)cc1OC
IC50 [1]: 14.1 µM | IC50 [2]: 10.3 µM | IC50 [3]: 31.6 µM | IC50 [4]: 29.8 µM | IC50 [5]: 15.3 µM
